# Activity calls are given as the source filed them. No cut-off for these calls is given here.
# Key:
# [1] = Metabolic stability in mouse liver microsomes assessed as parent compound remaining after 30 mins; format: ADME, Microsome; conditions: for remaining at 0.5 h: liver microsomes, read-out: Stabilty; for Stabilty: microsomes, 0.5 h
# Method in brief: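 Compound incubated with mouse liver microsomes for 30 minutes at 37 °C, with dextromethorphan as positive control. Read-out is the percentage of unmodified compound remaining at 30 min.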
# [2] = Metabolic stability in mouse liver microsomes assessed as half life; format: ADME, Microsome; conditions: for half-life: liver microsomes
# Method in brief: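 Half-life in mouse liver microsome assays was calculated from the amount of compound remaining over time, with dextromethorphan as positive control.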
# SH-SY5Y [3] = test: Inhibition of HSP70 in human SH-SY5Y cells assessed as degradation of tau at 3 to 30 uM incubated for 24 hrs by Western blot analysis relative to control; format: cell-based; conditions: dose 3-30 µM
# Method in brief: (§1)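 Cells treated for 24 h at the indicated concentrations, then lysed; total tau, Hsp72 and Hsp90 levels analyzed by Western blot. HeLaC3 cells over-express 0N4R tau. SH-SY5Y cells express tau at physiological levels.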
# SH-SY5Y [4] = test: Induction of heat shock response in human SH-SY5Y cells assessed as effect on HSP72 expression at 3 to 30 uM incubated for 24 hrs by Western blot analysis; format: cell-based; conditions: dose 3-30 µM; method in brief: as §1
# [5] = Induction of heat shock response in human HeLa C3 cells assessed as effect on HSP90 expression at 3 to 30 uM incubated for 24 hrs by Western blot analysis; format: cell-based; conditions: hela c3, 24 h, dose 3-30 µM; method in brief: as §1
# HeLa C3 = test: Inhibition of HSP70 in human HeLa C3 cells assessed as degradation of tau at >10 uM incubated for 24 hrs by Western blot analysis; format: cell-based; conditions: dose microM >10, time 24.0 hrs; method in brief: as §1
# [6] = Induction of heat shock response in human HeLa C3 cells assessed as effect on HSP72 expression at 3 to 30 uM incubated for 24 hrs by Western blot analysis; format: cell-based; conditions: hela c3, 24 h, dose 3-30 µM; method in brief: as §1
# SH-SY5Y [7] = test: Induction of heat shock response in human SH-SY5Y cells assessed as effect on HSP90 expression at 3 to 30 uM incubated for 24 hrs by Western blot analysis; format: cell-based; conditions: dose 3-30 µM; method in brief: as §1
smiles,measurement,setting,value
CCn1c(=O)/c(=C2\Sc3c(F)cccc3N2C)s/c1=C\c1ccncc1,remaining at 0.5 h,[1],30%
CCn1c(=O)/c(=C2\Sc3cc(Cl)ccc3N2C)s/c1=C\c1ccccn1,remaining at 0.5 h,[1],13%
CCn1c(=O)/c(=C2\Sc3c(Cl)cccc3N2C)s/c1=C\c1ccccn1,remaining at 0.5 h,[1],17%
CCn1c(=O)/c(=C2\Sc3c(F)cccc3N2C)s/c1=C\c1ccccn1,remaining at 0.5 h,[1],12%
COc1ccc2c(c1)[C@]13CCCC[C@@H]1[C@H](C2)N(C)CC3 [DEXTROMETHORPHAN],half-life,[2],25 min
CCn1c(=O)/c(=C2\Sc3ccc(Cl)cc3N2C)s/c1=C\c1ccncc1,inhibition,SH-SY5Y [3],80%
same,Activity,SH-SY5Y [4],Non-Toxic
same,remaining at 0.5 h,[1],52%
same,Activity,[5],Non-Toxic
same,inhibition,HeLa C3,Active
same,Activity,[6],Non-Toxic
same,t1/2,[2]; microsomes,36 min
same,Activity,SH-SY5Y [7],Non-Toxic
CCn1c(=O)/c(=C2\Sc3cccc(Cl)c3N2C)s/c1=C\c1ccccn1,remaining at 0.5 h,[1],38%
same,half-life,[2],23 min
CCn1c(=O)/c(=C2\Sc3ccc(Cl)cc3N2C)s/c1=C\c1ccccn1,remaining at 0.5 h,[1],37%
same,half-life,[2],17 min
CCn1c(=O)/c(=C2\Sc3c(Cl)cccc3N2C)s/c1=C\c1ccncc1,Stabilty,[1],Nd(Insoluble)
CCn1c(=O)/c(=C2\Sc3cccc(Cl)c3N2C)s/c1=C\c1ccncc1,Stabilty,[1],Nd(Insoluble)
CCn1c(=O)/c(=C2\Sc3cccc(F)c3N2C)s/c1=C\c1ccncc1,remaining at 0.5 h,[1],33%
CCn1c(=O)/c(=C2\Sc3ccccc3N2C)s/c1=C\c1ccccn1,Stabilty,[1]; BLD = below limit of detection,Bld
same,half-life,[2],< 3 min
CCn1c(=O)/c(=C2\Sc3cc(F)ccc3N2C)s/c1=C\c1ccncc1,remaining at 0.5 h,[1],13%
CCn1c(=O)/c(=C2\Sc3ccc(F)cc3N2C)s/c1=C\c1ccccn1,remaining at 0.5 h,[1],19%
CCn1c(=O)/c(=C2\Sc3cccc(F)c3N2C)s/c1=C\c1ccccn1,remaining at 0.5 h,[1],12%
CCn1c(=O)/c(=C2\Sc3ccc(F)cc3N2C)s/c1=C\c1ccncc1,remaining at 0.5 h,[1],23%
CCn1c(=O)/c(=C2\Sc3cc(Cl)ccc3N2C)s/c1=C\c1ccncc1,remaining at 0.5 h,[1],39%
same,half-life,[2],22 min
CCn1c(=O)/c(=C2\Sc3cc(F)ccc3N2C)s/c1=C\c1ccccn1,remaining at 0.5 h,[1],5%
CCn1c(=O)/c(=C2\Sc3ccccc3N2C)s/c1=C\c1ccncc1,remaining at 0.5 h,[1],6%

# Source: ChEMBL document CHEMBL4814053, “Inhibitors of heat shock protein 70 (Hsp70) with enhanced metabolic stability reduce tau levels” (Bioorg Med Chem Lett, 2021)
